Test results taken from article PMC8266253 (Journal of Enzyme Inhibition and Medicinal Chemistry, 2021).
Positions count from the first letter of the chain named. Like-named read-outs stand apart in the source and are kept apart here.

Experiments:
AKR1C2 = target: T1, AKR1C2 (Homo sapiens, UniProt P52895); experiment: Inhibition assay for recombinant AKR1C2; format: biochemical; conditions: for inhibition at 10 µM: pH 9, read-out: AKR1C2 Inhibition (%) 10 μM
T1 sequence (P52895 1-323): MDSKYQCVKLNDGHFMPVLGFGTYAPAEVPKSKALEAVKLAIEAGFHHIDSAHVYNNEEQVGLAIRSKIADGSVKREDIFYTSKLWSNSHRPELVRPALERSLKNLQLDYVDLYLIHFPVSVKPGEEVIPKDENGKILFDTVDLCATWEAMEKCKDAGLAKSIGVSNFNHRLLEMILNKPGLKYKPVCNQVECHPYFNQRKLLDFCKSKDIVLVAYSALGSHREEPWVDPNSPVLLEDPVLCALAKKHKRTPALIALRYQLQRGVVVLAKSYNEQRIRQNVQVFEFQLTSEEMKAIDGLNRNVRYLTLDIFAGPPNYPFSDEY
Outline: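 Rates are followed as NADH absorbance increase at 340 nm, with recombinant AKR1C2 (0.3 µM, added last) and 180 µM final 1-acenaphthenol. The mix is 2.3 mM NAD⁺, 0.09 M potassium phosphate pH 9.0, 0.005% Triton X-114 and 0.05% DMSO, plus test compound in DMSO. Duplicates, two independent experiments. IC50 is fitted from residual activity vs log concentration; inhibition mode, KM, KI and α are fitted from kinetics.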

AKR1C1 = target: T2, AKR1C1 (Homo sapiens, UniProt Q04828); experiment: Inhibition assay for recombinant AKR1C1; format: biochemical; conditions: for inhibition at 10 µM: pH 9, read-out: AKR1C1 Inhibition (%) 10 μM
T2 sequence (Q04828 1-323): T1 sequence (P52895 1-323) with V38T, H47R, V54L, S87C, M151V, H170R, L172Q
Outline: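 Human recombinant AKR1C1 oxidising 1-acenaphthenol (90 µM final) with 2.3 mM NAD⁺, in 0.09 M potassium phosphate pH 9.0, 0.005% Triton X-114, 0.05% DMSO. Test compound is added in DMSO, and 0.1 µM enzyme starts the reaction. NADH rise at 340 nm gives initial velocities. Runs are in duplicate, two independent experiments. IC50 comes from residual activity vs log inhibitor; inhibition type, KM, KI and α come from kinetic fitting.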

[1] = pH 9, read-out: AKR1C2 Inhibition (%) 100 μM
[2] = pH 9, read-out: AKR1C1 Inhibition (%) 100 μM

`C[C@@]12CC[C@@H]3c4cc(Br)c(O)c(Cl)c4CC[C@H]3[C@@H]1CCC2=O` [2_2Br,4Cl, 2-bromo-4-chloro-3-hydroxy-13α-oestra-1,3,5(10)-trien-17-one] was tested. Which IC50 (AKR1C2) did it give?
The IC50 was 3100 nM.

And the inhibition at 10 µM (AKR1C2)?
Its inhibition at 10 µM is 80%.

What about the inhibition at 100 µM (AKR1C2; [1]) of the same compound?
The inhibition at 100 µM was 99%.

What about the IC50 (AKR1C1) of the same compound?
Its IC50 is 1700 nM.

What about the inhibition at 10 µM (AKR1C1) of the same compound?
The inhibition at 10 µM was 80%.

And the inhibition at 100 µM (AKR1C1; [2])?
Its inhibition at 100 µM is 92.3%.

Which results are given for `C[C@@]12CC[C@@H]3c4cc(Br)c(O)c(I)c4CC[C@H]3[C@@H]1CCC2=O` [2_2Br,4I, 2-bromo-3-hydroxy-4-iodo-13α-oestra-1,3,5(10)-trien-17-one]?
IC50 (AKR1C2): 4400 nM; inhibition at 10 µM (AKR1C2): 75%; inhibition at 100 µM (AKR1C2; [1]): 100%; IC50 (AKR1C1): 7200 nM; inhibition at 10 µM (AKR1C1): 67%; inhibition at 100 µM (AKR1C1; [2]): 100%

What does the source list for `C[C@@]12CC[C@@H]3c4cc(Cl)c(O)c(Br)c4CC[C@H]3[C@@H]1CCC2=O` [2_2Cl,4Br, 4-bromo-2-chloro-3-hydroxy-13α-oestra-1,3,5(10)-trien-17-one]?
inhibition at 10 µM (AKR1C2): 65%; inhibition at 100 µM (AKR1C2; [1]): 91.9%; IC50 (AKR1C1): 1900 nM; inhibition at 10 µM (AKR1C1): 80%; inhibition at 100 µM (AKR1C1; [2]): 93.9%

For `C[C@@]12CC[C@@H]3c4cc(Cl)c(O)c(I)c4CC[C@H]3[C@@H]1CCC2=O` [2_2Cl,4I, 2-chloro-3-hydroxy-4-iodo-13α-oestra-1,3,5(10)-trien-17-one], which IC50 (AKR1C2) is on record?
Its IC50 is 4600 nM.

And the inhibition at 10 µM (AKR1C2)?
The inhibition at 10 µM was 73%.

And the inhibition at 100 µM (AKR1C2; [1])?
The inhibition at 100 µM was 89.2%.

What about the inhibition at 10 µM (AKR1C1) of the same compound?
Its inhibition at 10 µM is 50%.

What about the inhibition at 100 µM (AKR1C1; [2]) of the same compound?
The inhibition at 100 µM was 82.6%.

Which results are given for `C[C@@]12CC[C@@H]3c4cc(I)c(O)c(Br)c4CC[C@H]3[C@@H]1CCC2=O` [2_2I,4Br, 4-bromo-3-hydroxy-2-iodo-13α-oestra-1,3,5(10)-trien-17-one]?
inhibition at 10 µM (AKR1C2): 59.5%; inhibition at 100 µM (AKR1C2; [1]): 74.7%; inhibition at 100 µM (AKR1C2; read-out: Biological activity AKR1C2 (biological inhibition at 100 μM)): 74.7%; IC50 (AKR1C1): 700 nM; Ki (AKR1C1): 570 nM; Type of inhibition of AKR1C1 (AKR1C1; kinetic studies): mixed type of inhibition; inhibition at 10 µM (AKR1C1): 90.7%; inhibition at 100 µM (AKR1C1; [2]): 93.4%; inhibition at 100 µM (AKR1C1; read-out: Biological activity AKR1C1 (biological inhibition at 100 μM)): 93.4%

Which IC50 (AKR1C2) does the source give for `C[C@@]12CC[C@@H]3c4cc(I)c(O)c(Cl)c4CC[C@H]3[C@@H]1CCC2=O` [2_2I,4Cl, 4-chloro-3-hydroxy-2-iodo-13α-oestra-1,3,5(10)-trien-17-one] here?
The IC50 was 7100 nM.

What about the inhibition at 10 µM (AKR1C2) of the same compound?
Its inhibition at 10 µM is 73%.

What about the inhibition at 100 µM (AKR1C2; [1]) of the same compound?
Its inhibition at 100 µM is 87.5%.

And the IC50 (AKR1C1)?
Its IC50 is 800 nM.

What about the inhibition at 10 µM (AKR1C1) of the same compound?
Its inhibition at 10 µM is 90%.

What about the inhibition at 100 µM (AKR1C1; [2]) of the same compound?
The inhibition at 100 µM was 99%.
